Key:
Mus musculus [1] = test: Inhibition against apomorphine-induced climbing, after 1 hour of peroral administration in mouse; type: functional; details: po
Procedure, shortened: (§1)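 Mice were dosed orally (gum arabic suspension, 10 mL/kg, fasted), then given apomorphine 1 mg/kg sc and placed in cylindrical cages with vertical metal bars. Climbing was scored 0 for four paws on the floor, 1 for forefeet on the wall, 2 for four paws on the wall. ED50 is the dose halving the control score.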

[2] = Lethal dose in mice (LD50) following i.p. dosing; type: toxicity, organism-based; details: mouse, in vivo, ip
Procedure, shortened: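 Acute toxicity tested in mice by the intraperitoneal route. LD50 is the dose killing 50% of treated mice, computed by Finney probit analysis; values are approximate.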

Rattus norvegicus [3] = species on record: Rattus norvegicus; test: Body weight gain, after 2 hour period of conditioned feeding in rats; type: functional
Procedure, shortened: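 Female rats (250–280 g) were kept singly on a 22-h food deprivation schedule, with pellets 10–12 a.m. and water always available. After 30–40 days of training they were dosed 1 h before the 2-h feeding and weighed before and after it. Weight gain was expressed as a percentage of the two preceding control days. ED50 is the dose giving 50% reduction.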

Mus musculus [4] = test: Antagonistic activity against amphetamine-induced hypermotility, after 1 hour of peroral administration in mouse; type: functional; details: po
Procedure, shortened: (§2)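 Male mice in groups of five, fasted overnight, given oral drug in arabic gum suspension (10 mL/kg) 1 or 5 h ahead. Amphetamine 4 mg/kg ip given 30 min after drug. Ten minutes later locomotion is recorded for 15 min in a photocell actophotometer. ED50 is 50% reduction versus control hypermotility, by probit analysis. Parenthetical entries give the maximal dose and percent activity.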

Mus musculus [5] = test: Suppression of aggressive behavior, after 1 hour of peroral administration in mouse; type: functional; details: po
Procedure, shortened: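 Male mice made aggressive by isolation in individual black cages for about 1 month plus weekly testosterone cyclopentylpropionate 250 mg/kg sc; pairs preselected for attack on a nonisolated male within 15 min. Oral dosing (arabic gum, 10 mL/kg) 1 or 5 h before test, overnight fast. ED50 = dose suppressing aggression in 50% of animals, probit analysis.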

Mus musculus [6] = test: Inhibition of spontaneous motor activity in mouse, by administering perorally; type: functional; details: po
Procedure, shortened: (§3)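 Mice fasted overnight, then dosed orally with compound (weighed as base) suspended in arabic gum, 10 mL/kg, with vehicle controls; 1 h pretreatment for screening tests, 1 or 5 h for others. Groups of five; locomotor activity counted 10 min in photocell activity cage, at least two groups per dose. ED50 = dose giving 50% inhibition versus controls, by probit analysis.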

Mus musculus [7] = test: Inhibition against apomorphine-induced turning, after 1 hr of peroral administration in mouse; type: functional; details: po
Procedure, shortened: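 Mice were lesioned unilaterally with intranigrostriatal 6-hydroxydopamine (20 µg). At 7 days, strong contraversive turners 15 min after apomorphine 2 mg/kg ip were selected. A week later they were dosed orally and rechallenged. Fewer than six full rotations in 2 min counted as protection. ED50 is the dose protecting 50%.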

Rattus norvegicus [8] = test: Antagonistic activity against amphetamine-induced stereotypy, after 1 hour of peroral administration in rats; type: functional; details: po
Procedure, shortened: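 Male rats dosed orally (arabic gum suspension, 10 mL/kg, fasted overnight) 1 or 5 h beforehand. Amphetamine 7.5 mg/kg iv, with stereotyped movements scored as present or absent 1 h later. ED50 is the dose inhibiting stereotypy in 50% of rats, by probit analysis. Parenthetical entries give the maximal dose and percent activity.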

Mus musculus [9] = test: Inhibition of spontaneous motor activity, after 1 hour of peroral administration in mouse; type: functional; details: po; procedure, shortened: as §3
Rattus norvegicus [10] = test: Activity to evoke catalepsy, after 5 hour of peroral administration in rats; type: functional; details: po
Procedure, shortened: (§4)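 Rats fasted overnight and given oral doses in arabic gum suspension (10 mL/kg), 1 h before screening or 1 and 5 h before profile testing. Forelegs placed on a horizontal bar 7 cm high, three times at 5-min intervals. Immobility of at least 15 s counts as catalepsy. ED50 is the dose giving catalepsy in 50% of rats, by probit analysis. Parenthetical entries give the maximal dose and percent activity.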

Mus musculus [11] = test: Inhibition against apomorphine-induced climbing, after 5 hour of peroral administration in mouse; type: functional; details: po; procedure, shortened: as §1
Mus musculus [12] = test: Antagonistic activity against amphetamine-induced Hypermobility in mouse by administering perorally; type: functional; details: po; procedure, shortened: as §2
Mus musculus [13] = test: Contractile activity in skeletal muscles, after 1 hour of peroral administration in mouse; type: functional; details: Muscle tissue, po
Procedure, shortened: (§5)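 Male mice were placed for 1 h on a 60° inclined wire screen just after dosing and 4 h later. In a second test, trained mice hung by the forepaws from a horizontal 1.8 mm wire 15 cm up; normal mice touch it with a hind paw within 2 s and stay ≥1 min. ED50 is the dose making 50% fall. Dosing was oral in gum arabic suspension at 10 mL/kg after an overnight fast.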

Mus musculus [14] = test: Antagonistic activity against amphetamine-induced hypermotility, after 5 hour of peroral administration in mouse; type: functional; details: po; procedure, shortened: as §2
Mus musculus [15] = test: Contractile activity in skeletal muscles, after 5 hour of peroral administration in mouse; type: functional; details: Muscle tissue, po; procedure, shortened: as §5
Canis familiaris = test: Antagonistic activity against apomorphine-induced emesis, after 5 hour of peroral administration in dogs; type: functional; details: Canis lupus familiaris, po
Procedure, shortened: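 Male and female dogs pretreated orally, then challenged with apomorphine 0.3 mg/kg sc. Complete protection from vomiting for 30 min after apomorphine is the criterion. ED50 is the dose protecting 50% of dogs, per Janssen's method.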

Rattus norvegicus [16] = test: Antagonistic activity against apomorphine-induced stereotypy, after 5 hour of peroral administration in rats; type: functional; details: po
Procedure, shortened: (§6)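 Male rats fasted overnight and given oral doses in arabic gum suspension (10 mL/kg) 1 h, or 1 and 5 h, before challenge. Apomorphine 3 mg/kg iv, with stereotypy observed 20 min later. ED50 is the dose inhibiting stereotypy in 50% of rats, per Janssen's method. Parenthetical entries give the maximal dose and percent activity.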

Mus musculus [17] = test: Activity of inclined screen in mouse, after 1 hour of peroral administration in mouse; type: functional; details: po
Procedure, shortened: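 Male mice dosed orally (arabic gum suspension, 10 mL/kg, fasted overnight) 1 or 5 h before testing. Placed for 1 h on a wire screen bent at 60° to the horizontal. Ataxic or miorelaxed mice slide off. ED50 is the dose at which 50% of mice fall, by probit analysis. Ten animals per dose, with vehicle controls.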

Mus musculus [18] = test: Potentiation against pentobarbital-induced sleeping, after 1 hour of peroral administration in mouse; type: functional; details: po
Procedure, shortened: (§7)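 Female mice fasted overnight, dosed orally 1 or 5 h beforehand as arabic gum suspension, 10 mL/kg, with vehicle controls. Subhypnotic pentobarbital 10 mg/kg iv; 3 min later placed on back, effect scored as complete loss of righting reflex for at least 15 s. ED50 = dose producing this in 50% of mice, probit analysis.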

Rattus norvegicus [19] = test: Activity to evoke catalepsy, after 1 hour of peroral administration in rats; type: functional; details: po; procedure, shortened: as §4
Mus musculus [20] = test: Anticonvulsant activity against tryptamine-induced convulsions, after 1 hour of peroral administration in mouse; type: functional; details: po
Procedure, shortened: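 Compounds were dosed as bases suspended in arabic gum at 10 mL/kg orally, after an overnight fast, with vehicle controls. Protection meant no bilateral forepaw clonic seizures or head twitches (tryptamine), or no tonic hind-limb extension (the other two). ED50 is the dose protecting 50%, by probit analysis.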

Rattus norvegicus [21] = test: Antagonistic activity against apomorphine-induced stereotypy, after 1 hour of peroral administration in rats; type: functional; details: po; procedure, shortened: as §6
Rattus norvegicus [22] = test: Inhibition against conditioned avoidance response, after 1 hour of peroral administration in rats; type: functional; details: po
Procedure, shortened: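 Male rats were trained in a shuttle box to avoid grid-floor shock by crossing compartments during a warning period. Dosing was oral as a gum arabic suspension at 10 mL/kg after an overnight fast. Percent inhibition was computed against a pretraining test. ED50 is the dose giving 50% inhibition.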

Mus musculus [23] = test: Potentiation against pentobarbital-induced sleeping, after 5 hour of peroral administration in mouse; type: functional; details: po; procedure, shortened: as §7

| Compound | ED50 (Mus musculus [1]) | LD50 [2] | ED50 (Rattus norvegicus [3]) | ED50 (Mus musculus [4]) | ED50 (Mus musculus [5]) | ED50 (Mus musculus [6]) | ED50 (Mus musculus [7]) | ED50 (Rattus norvegicus [8]) | ED50 (Mus musculus [9]) | ED50 (Rattus norvegicus [10]) | ED50 (Mus musculus [11]) | ED50 (Mus musculus [14]) | ED50 (Mus musculus [15]) | ED50 (Rattus norvegicus [16]) | ED50 (Mus musculus [17]) | ED50 (Mus musculus [18]) | ED50 (Rattus norvegicus [19]) | ED50 (Mus musculus [20]) | ED50 (Rattus norvegicus [21]) | ED50 (Rattus norvegicus [22]) | further results |
| --- | --- | --- | --- | --- | --- | --- | --- | --- | --- | --- | --- | --- | --- | --- | --- | --- | --- | --- | --- | --- | --- |
| O=c1[nH]c(-c2ccc(F)cc2)c(CCN2CCN(c3cc(Cl)cc(Cl)c3)CC2)o1 [LODIPERONE] | 0.37 mg/kg | > 2000 mg/kg | 2.2 mg/kg | 1.5 mg/kg | 23.8 mg/kg | 2.7 mg/kg | 0.84 mg/kg | 13.5 mg/kg | 2.7 mg/kg | 24.3 mg/kg | 0.21 mg/kg | 1.9 mg/kg | 200 mg/kg | 106 mg/kg |  |  |  |  |  |  | ED50 (Mus musculus [12]): 1.5 mg/kg; ED50 (Mus musculus [13]): 200 mg/kg; ED50 (Canis familiaris): 2.5 mg/kg |
| COc1ccccc1N1CCN(CCCC(=O)c2ccc(F)cc2)CC1 [FLUANISONE] | 5 mg/kg | 180 mg/kg |  | 16.4 mg/kg | 6.1 mg/kg | 7.7 mg/kg | 14.7 mg/kg | 17.8 mg/kg |  | 13.9 mg/kg | 15 mg/kg | 18 mg/kg | 50 mg/kg |  | 49 mg/kg | 20.7 mg/kg | 18 mg/kg | 12.5 mg/kg | 63.2 mg/kg | 25 mg/kg | ED50 (Mus musculus [12]): 16.4 mg/kg; ED50 (Mus musculus [13]): 20 mg/kg; ED50 (Canis familiaris): 8.6 mg/kg |
| COc1ccccc1N1CCN(CCc2oc(=O)[nH]c2-c2ccc(F)cc2)CC1 [ZOLOPERONE] | 0.42 mg/kg | > 2000 mg/kg | 7.1 mg/kg | 4 mg/kg | 4.7 mg/kg | 4.6 mg/kg | 15.9 mg/kg | 5.3 mg/kg | 4.6 mg/kg | 21.5 mg/kg | 4 mg/kg | 15 mg/kg | 62.5 mg/kg | 60.7 mg/kg | 91 mg/kg | 41.1 mg/kg | 55.6 mg/kg | 9.8 mg/kg | 10.4 mg/kg | 3.5 mg/kg | ED50 (Mus musculus [23]): 37.3 mg/kg; ED50 (Mus musculus [12]): 4 mg/kg; ED50 (Canis familiaris): 1.5 mg/kg |
| CN(C)CCCN1c2ccccc2Sc2ccc(Cl)cc21 [CHLORPROMAZINE] | 2 mg/kg |  | 6 mg/kg | 4.1 mg/kg |  |  | 4.4 mg/kg | 19.4 mg/kg |  |  | 2.2 mg/kg | 2.4 mg/kg | 10.3 mg/kg | 41.6 mg/kg | 5.4 mg/kg | 3.2 mg/kg | 10.3 mg/kg | 3.4 mg/kg | 28.9 mg/kg | 6.8 mg/kg | ED50 (Mus musculus [23]): 3.3 mg/kg; ED50 (Mus musculus [13]): 36.5 mg/kg |
| O=C(CCCN1CCC(O)(c2ccc(Cl)cc2)CC1)c1ccc(F)cc1 [HALOPERIDOL] | 0.12 mg/kg |  | 0.3 mg/kg | 0.12 mg/kg |  |  | 0.32 mg/kg | 0.27 mg/kg | 0.16 mg/kg |  | 0.045 mg/kg | 0.28 mg/kg | 15 mg/kg | 1.8 mg/kg | 6.8 mg/kg | 7 mg/kg | 15.4 mg/kg | 1.1 mg/kg | 1.1 mg/kg | 0.23 mg/kg | ED50 (Mus musculus [23]): 3.1 mg/kg |

Source: ChEMBL document CHEMBL1124344, “5-Piperazinylalkyl-2(3H)-oxazolones with neuroleptic activity” (J Med Chem, 1989)
